# Screens as filed in PubChem.
# Pf gamet viab: inhibitors of late stage P. falciparum gametocyte viability; AID 743093; P. falciparum stage V gametocytes, ATP luminescence, 24 h; 0.065% of 150,000 active; inhibition, % at 10.9 µM;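 active means inhibition above the mean plus 3 SD of compounds within the control limits, set per campaign, cut at about 38% in these data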;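 further: 0% = DMSO wells and 100% = medium only without gametocytes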
# Calpain2 inh: inhibitors of pig calpain II; purified calpain II, fluorogenic peptide substrate, 30 min; inhibition, % at 16 µM; 0.37% of 220,000 active;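 active means inhibition above about 50%, limit read from the data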
# Hsp70 act: transcriptional activators of Hsp70. HeLa Hsp70 promoter luciferase reporter, luminescence; scaled: vehicle 0, proteasome-inhibitor control 100%. 0.04% of 200,000 active. activation, % at 10 µM. AID 1203;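 active means activation above the mean across all tested compounds plus 3 SD, cutoff set per campaign, cut at about 5.5% in these data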;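 further: 100% = MG132 at 30 µM as the positive control and 0% = DMSO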
# Wee1 degr inh: human Wee1 degradation inhibition, primary screen; P30291; HeLa Luc-Wee1K328M stability, luciferase luminescence; 100% = proteasome inhibitor MG132 effect; reporter increase, % at 5 µM; 1.2% of 220,000 active;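 active means activation above the mean of all tested compounds plus 3 SD, set per screening run, cut at about 8.8% in these data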;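 further: cells exposed to compound for 20 h before luminescence read; 0% = DMSO alone and 100% = MG132 at 30 µM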
# Mdm2 ligase inh: Mdm2 E3 ligase (human) inhibition | Q00987 | cell-based MDM2 ubiquitination luciferase reporter, 2 h; 0 = plate control, 100 = twice control, blank-subtracted | signal enhancement, % at 5 µM | 0.11% of 210,000 active | AID 1230;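 active means signal enhancement of 30% or more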;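 further: luminescence tracks abundance of the self-degrading MDM2-luciferase fusion protein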
# Target sequence (Q00987 whole entry, looked up, the tested form may be a part): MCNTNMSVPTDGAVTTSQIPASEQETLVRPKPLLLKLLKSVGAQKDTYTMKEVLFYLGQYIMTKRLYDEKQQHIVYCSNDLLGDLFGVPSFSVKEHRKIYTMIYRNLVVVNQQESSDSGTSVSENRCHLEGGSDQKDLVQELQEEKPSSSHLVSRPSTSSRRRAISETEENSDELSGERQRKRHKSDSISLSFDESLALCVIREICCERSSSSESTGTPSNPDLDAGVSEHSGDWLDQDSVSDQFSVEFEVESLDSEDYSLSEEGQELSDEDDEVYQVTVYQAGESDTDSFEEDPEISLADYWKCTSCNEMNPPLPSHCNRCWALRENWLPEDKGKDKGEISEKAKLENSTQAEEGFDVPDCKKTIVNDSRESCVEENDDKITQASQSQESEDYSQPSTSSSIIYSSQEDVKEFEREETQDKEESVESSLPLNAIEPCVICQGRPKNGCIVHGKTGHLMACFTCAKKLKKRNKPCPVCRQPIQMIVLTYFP
#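 Material: stable MDM2–luciferase fusion reporter cells / Quantity: 2000 cells/well / Dosing: single 5 µM compound dose, 0.2% final DMSO / Buffer or medium: DMEM / Schedule: 4 h cell settling then 2 h compound exposure, 37 °C / Detection: luminescence with SteadyLite reagent, 15 min at room temperature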
# * = called active by the depositor; i = inactive; / = not tested or not shown. Rows were chosen to be rich in hits. Some 1.5% of all compounds tested hit in one or more screens of this group.
SMILES,Pf gamet viab,Calpain2 inh,Hsp70 act,Wee1 degr inh,Mdm2 ligase inh
Fc1ccc(N/N=C/C=C/c2ccccc2)c(F)c1,/,12,0,10*,-8
CCCCN1C(=O)CC(Sc2ccccc2C(=O)O)C1=O (stereo not given),/,11,-1,-2,-1
COC(=O)c1cnc(N2CCOCC2)nc1C(F)(F)F,11,4,/,10*,-12
O=C(COC(=O)c1ccccc1Br)Nc1cc(S(=O)(=O)N2CCOCC2)ccc1N1CCCC1,-19,11,1,-1,-18
COc1cccc(-n2c(SCC(=O)OC(C)C)nnc2-c2cccnc2)c1,9,52*,0,-2,-3
CCOC(=O)CN(C(=O)CSc1nnc2c(n1)[nH]c1ccc(F)cc12)c1ccccc1,/,59*,0,0,-17
CCCNC(=O)Nc1nc2ccccc2s1,7,-14,/,9.2*,/
C=CCSC1=NNC(c2ccc(C(C)(C)C)cc2)=NN1,-11,-14,/,3,-9
Cc1ccc(OCC(COCc2ccccc2)NC(C)C)cc1 (stereo not given),-3,/,/,/,/
Nc1[nH]c(N=NC(=O)c2ccc(Cl)cc2)c2ccccc12,10,11,0,-1,-10
Cc1cc(C)n(CC(O)COc2ccc(Cl)cc2Cl)n1 (stereo not given),15,/,/,/,/
O=C(Nc1ccccc1)C(=O)c1c[nH]c2ccccc12,0,/,/,/,/
CC(C)Cn1c(-c2ccc(Br)cc2)c[nH]c1=S,-18,75*,-1,-3,-7
Cc1cccc(Cc2cnc(N3C(=N)SC(C)C3=O)s2)c1 (stereo not given),26,10,0,9.6*,-4
CCOC(=O)C1=C(C)C2C3C(=O)N(c4cc(C)ccc4C)C(=O)C3C1(C)C1C(=O)N(c3cc(C)ccc3C)C(=O)C21 (stereo not given),/,-67,0,9.1*,-21
COc1ccc(NC(=O)c2noc3c2CCC3)cc1,-8,-65,0,1,-57
Cc1[nH]c2ccccc2c1/C=N/NC(=S)NCc1ccccc1,-6,64*,0,-2,-9
COCCNC(=O)/C(C#N)=C/c1cccc(/C=C(\C#N)C(=O)NCCOC)c1,7,-2,0,-1,70*
COC(=O)c1ccc(NC(=O)CCNS(=O)(=O)c2cccc3nonc23)cc1,/,-9,0,9.1*,-2
CCOc1ccc(/C=N/Nc2nc(C)cs2)c(O)c1,-25,/,/,/,/
C#CCOCCOCCOCCNc1nc(N2CCOCC2)nc(N2CCN(C(=O)[C@H](C)n3cc(CCC(=O)O)nn3)CC2)n1,32,/,/,/,/
S=C(NC1CCCCC1)N1CCCCC1,25,-3,/,0,-2
COc1ccc(C(=O)Nc2cccc3c2CCCC3)cc1OC,-4,/,/,/,/
CC1CN(Cc2c(O)ccc3c(=O)c(-c4ccccc4)coc23)CC(C)O1 (stereo not given),4,i,0,-3,-11
CCSc1nc2c(c(=O)[nH]1)C(C(C)C)C(C#N)=C(N)O2 (stereo not given),/,15,0,9.1*,2
SMILES,Pf gamet viab,Calpain2 inh,Hsp70 act,Wee1 degr inh,Mdm2 ligase inh
O=C(Cn1c(=O)n(-c2ccccc2)c(=O)n1CC(=O)N1CCCCC1)N1CCCCC1,16,50*,0,-1,-19
Cn1c(=O)c2c(nc(OCc3ccc4c(c3)OCO4)n2Cc2ccccc2Cl)n(C)c1=O,/,-9,0,9.2*,6
NS(=O)(=O)c1cc2c(cc1C(F)(F)F)NC(Cc1ccccc1)NS2(=O)=O (stereo not given),/,24,0,10*,/
COc1nc(N2CCOCC2)nc(-n2cccc2)n1,1,-11,0,9.2*,-15
CC(=O)c1c(C)nn(-c2ccccc2)c1C,-8,-6,/,-3,-10
O=C(N/N=C/c1ccccc1OC(F)F)c1cc(-c2ccncc2)nc2ccccc12,-17,-71,0,11*,0
Cc1cc(-c2ccccc2)nc(N/N=C/c2ccccc2F)n1,-18,/,/,/,/
